Published values of several laboratories.
Each line is one published result; the experiments were not run side by side.
Effect on: cell growth or viability

COc1ccc(COc2cc3oc(=O)c4cc(C(C)O)ccc4c3cc2OC)cc1 (stereo not shown)  IC50 (MB002; 7 days): > 10 µM
CCn1c(-c2nnc(NC(=O)c3cc4c([nH]c5ccccc54)c(-c4ccc(C)cc4)n3)s2)cc2ccccc21  IC50 (BT-474; MTT; 72 h): 19.5 µM
CC(C)C[C@H](NC(=O)[C@H](Cc1ccccc1)NC(=O)c1cnccn1)B(O)O  IC50 (SK-ES1; ATP luminescence): 0.0087 µM
Cc1ccc2[nH]c(=O)c3cc(C(=O)NCCCN(C)Cc4ccccc4)sc3c2c1  IC50 (CFPAC-1; MTT; 24 h): 16.8 µM
O=C(Nc1cccc(CO)c1)c1c[nH]c2ccc(Cl)cc12  IC50 (SK-N-BE; MTT): 19 µM
COc1ccc(-c2nc(C(=O)Nc3nnc(-c4cc5ccccc5n4C)s3)cc3c2[nH]c2ccccc23)cc1  IC50 (BT-474; MTT; 72 h): 14.1 µM
COc1cc(OC)c(/C=C/S(=O)(=O)Nc2ccc(OC)c(N)c2)c(OC)c1  IC50 (MES-SA; trypan blue; 96 h): 0.004 µM
O=C(NC[C@H](O)CO)c1ccncc1Nc1ccc(I)cc1F  IC50 (MB002; 7 days): > 10 µM
CC(=NN=c1[nH]c(C)c(N=Nc2ccccc2)s1)c1c(O)c2ccccc2oc1=O  IC50 (human Skin fibroblast; MTT; 48 h): > 100 µM
CON(C)C(=O)N1N=C(c2cc(F)ccc2F)S[C@@]1(CCCN)c1ccccc1  IC50 (MB002; 7 days): 0.000967 µM
O=C(Nc1nnc(-c2cc3ccccc3[nH]2)s1)c1cc2c([nH]c3ccccc32)c(-c2ccc(Cl)cc2)n1  IC50 (BT-474; MTT; 72 h): 8.68 µM
CC(C)c1cc(-c2n[nH]c(=O)n2-c2ccc3c(ccn3C)c2)c(O)cc1O  IC50 (B16-F10; imaging; 24 h): 0.321 µM
Oc1ccc(Nc2nc(-c3ccc(Cl)cc3)cs2)cc1  IC50 (WM278; MTS; 48 h): 21.4 µM
COc1cc(Nc2nccc(-c3cnn4nc(OC)ccc34)n2)cc(C(F)(F)F)c1  IC50 (T84; ATP luminescence): 1.3 µM
N#Cc1ccc(COC[C@H]2O[C@@H](n3c(NCc4ccc(Cl)c(Cl)c4)nc4c(N)ncnc43)[C@H](O)[C@@H]2O)cc1  IC50 (HD-MB03): 3.36 µM
COc1cccc2c1C(=O)c1c(O)c3c(c(O)c1C2=O)C[C@@](O)(C(=O)CO)C[C@@H]3O[C@H]1C[C@H](N)[C@H](O)[C@H](C)O1  IC50 (human Skin fibroblast; MTT; 48 h): 0.16 µM
CCn1c(C)c(C(C)=O)sc1=NN=C(C)c1c(O)c2ccccc2oc1=O  IC50 (human Skin fibroblast; MTT; 48 h): > 100 µM
CN1CCN(CCOc2cc(OC3CCOCC3)c3c(Nc4c(Cl)ccc5c4OCO5)ncnc3c2)CC1  IC50 (HD-MB03; 7 days): > 10 µM
CC(=NN=C1NC(=O)C(C)S1)c1c(O)c2ccccc2oc1=O (stereo not shown)  IC50 (human Skin fibroblast; MTT; 48 h): > 100 µM
CS(=O)(=O)c1ccc(C(=O)Nc2ccc(Cl)c(-c3ccccn3)c2)c(Cl)c1  IC50 (HD-MB03; 7 days): > 10 µM
CNC(=S)NN=C(C)c1c(O)c2ccccc2oc1=O  IC50 (human Skin fibroblast; MTT; 48 h): > 100 µM
CC[C@H](C)[C@@H]([C@@H](CC(=O)N1CCC[C@H]1[C@H](OC)[C@@H](C)C(=O)N[C@@H](Cc1ccccc1)C(=O)O)OC)N(C)C(=O)[C@@H](NC(=O)[C@@H](NC)C(C)C)C(C)C  IC50 (M21; MTT; 72 h): > 1 µM
CC(=NN=c1[nH]c(C)cs1)c1c(O)c2ccccc2oc1=O  IC50 (human Skin fibroblast; MTT; 48 h): > 100 µM
O=C(N/N=C/c1c(O)ccc2ccccc12)c1cc(-c2ccc3ccccc3c2)n[nH]1  IC50 (WM278; MTS; 24 h): 29 µM
CC(=NN=c1sc(N=Nc2ccccc2)c(C)n1C)c1c(O)c2ccccc2oc1=O  IC50 (human Skin fibroblast; MTT; 48 h): > 100 µM
CCN1CCN(Cc2ccc(Nc3ncc(F)c(-c4cc(F)c5nc(C)n(C(C)C)c5c4)n3)nc2)CC1  IC50 (MB002; 7 days): 0.0719 µM
CC(=O)O[C@H]1C(=O)[C@@]2(C)[C@H]([C@H](OC(=O)c3ccccc3)[C@]3(O)C[C@H](OC(=O)[C@H](O)[C@@H](NC(=O)c4ccccc4)c4ccccc4)C(C)=C1C3(C)C)[C@]1(OC(C)=O)CO[C@@H]1C[C@@H]2O  IC50 (KB 3-1; MTT): 0.00772 µM
CCn1c(-c2nnc(NC(=O)c3cc4c([nH]c5ccccc54)c(-c4ccc(OC)cc4)n3)s2)cc2ccccc21  IC50 (BT-474; MTT; 72 h): 20.1 µM
COc1cc([C@@H]2c3cc4c(cc3[C@@H](O[C@@H]3O[C@@H]5CO[C@@H](C)O[C@H]5[C@H](O)[C@H]3O)[C@H]3COC(=O)[C@H]23)OCO4)cc(OC)c1O  IC50 (human Skin fibroblast; 48 h): 5 µM
CCOC(=O)c1sc(=NN=C(C)c2c(O)c3ccccc3oc2=O)n(CC)c1C  IC50 (human Skin fibroblast; MTT; 48 h): > 100 µM
CCC(=O)N1CCN(c2ccc(-n3c(=O)ccc4cnc5ccc(-c6cnc7ccccc7c6)cc5c43)cc2C(F)(F)F)CC1  IC50 (MB002; 7 days): 0.0154 µM
